A short description of series [1]: Cytotoxicity against mammalian cells. In kind it is cell-based. The following applies: human, HeLa-KB cells (subline of HeLa, ATCC CCL-17). In outline: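 HeLa-KB cells seeded at 4 x 10^4/mL in RPMI-1640 with 10% heat-inactivated FCS and held 24 h (5% CO2). Medium was replaced by test compound in fresh medium, 30 µg/mL to 100 ng/mL, in triplicate, with a podophyllotoxin positive control. After 72 h, alamarBlue for 4 h, then fluorescence at 530/585 nm. CC50 from a nonlinear Emax sigmoid fit; at least three repeats.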

For series [2], the system named is Leishmania amazonensis promastigotes. The series can be described thus: In vitro activity against promastigotes. In kind it is cell-based. The following applies: 72 h; for IC50: Leishmania amazonensis; for MPC (minimal parasiticide concentration): promastigotes, 26 °C, mean ± SD. In outline: (§1)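 Strains: L. amazonensis MHOM/77/LTB0016, L. infantum MHOM/FR/78/LEM75, L. braziliensis MHOM/BR/75/M2 903. Log-phase promastigotes at 5 x 10^5/mL in Schneider's with 10% heat-inactivated FBS; compound added from two-fold DMSO stocks (4 mg/mL–3.9 µg/mL), DMSO at most 0.5%. Incubated 72 h at 26 °C. MPC = geometric mean (4 replicates) of concentrations fully stopping motility, by microscope. Then p-nitrophenyl phosphate, 3 h 37 °C, A405, minus parasite-free drug wells. IC50 by Emax sigmoid fit; at least three repeats.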

Series [3] deals with Leishmania braziliensis promastigotes. Nature of the series: In vitro activity against promastigotes. In kind it is cell-based. To be noted: 72 h; for IC50: Leishmania braziliensis; for MPC (minimal parasiticide concentration): promastigotes, 26 °C, mean ± SD. The method in brief:
as §1

The subject of series [4] is Leishmania infantum promastigotes. Nature of the series: In vitro activity against promastigotes. The class given is cell-based. The following applies: 72 h; for IC50: Leishmania infantum; for MPC (minimal parasiticide concentration): promastigotes, 26 °C, mean ± SD. The method in brief: as §1
A further series deals with Leishmania amazonensis. The series can be described thus: Mouse model of experimental cutaneous leishmaniasis, lesion size. To be noted: furvina 2 mg/Kg, UC245 100 mg/Kg; for average lesion size with respect to the control group: experiment 2: early lesions, intraperitoneal every 12 h for 14 days, 28 days of follow up; for effect on chronic lesions (in words): experiment 3: chronic lesions, 18 weeks post-infection, every 12 h for 14 days. The class given is in vivo, BALB/c mice. In outline:
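Female BALB/c mice (16-18 g, 6-8 weeks) infected intradermally in the footpad with 5 x 10^6 stationary-phase promastigotes. Intraperitoneal dosing every 12 h for 14 days, test compounds in Miglyol 810. Controls were untreated infected mice and amphotericin B (1 mg/Kg in early lesions; 5 mg/Kg every 48 h in chronic). Lesions measured weekly by Vernier calliper; chronic size taken as dorsoplantar × lateral diameter.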

For series [5], the system named is intracellular amastigotes. Nature of the series: Activity against intracellular amastigotes in mouse peritoneal macrophages. To be noted: drug concentrations not toxic to mouse peritoneal macrophages used as host cells; data not shown. The class given is cell-based.
Series [6] concerns promastigotes of Leishmania amazonensis, Leishmania infantum and Leishmania braziliensis. In kind it is cell-based. The following applies: read-out: Average IC50. In outline: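 IC50 was measured separately for L. amazonensis, L. infantum and L. braziliensis promastigotes. Each assay: 72 h at 26 °C, phosphatase read-out (p-nitrophenyl phosphate, A405), Emax sigmoid fit. The average IC50 is the arithmetic mean of the three species' IC50 values.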

Molecules are shown by their SMILES.

One may read the CC50 as the concentration giving 50% cytotoxicity. Higher therefore signals lower toxicity to the cells. For `COc1cc([C@@H]2c3cc4c(cc3[C@H](O)[C@H]3COC(=O)[C@H]23)OCO4)cc(OC)c1OC` [podophyllotoxin, reference compound], the CC50 at 72 h in series [1] came to 5.3 ± 1.4 nM.
The IC50 is the point on the concentration scale where inhibition reaches its midpoint. For `CC(=Cc1ccc(Br)o1)[N+](=O)[O-]` [UC245, 2-bromo-5-(2-methyl-2-nitrovinyl)-furan], the concentration for half-maximal inhibition (IC50) in series [2] was found to be 900 ± 200 nM; in series [3], 1000 ± 300 nM; in series [4] it was 900 ± 300 nM; in series [6] it was 930 nM. Besides, the “MPC (minimal parasiticide concentration)” value is 6.1 ± 0.4 µM in series [2] (complete arrest of motion), 5.7 ± 0.4 µM in series [3] (complete arrest of motion) and 2.7 ± 0.4 µM in series [4] (complete arrest of motion). The same molecule returned a CC50 at 72 h in series [1] of 16700 ± 1800 nM. Also, the “average lesion size with respect to the control group” value in the series with Leishmania amazonensis came out at 55%. Also, the “effect on chronic lesions (in words)” value with Leishmania amazonensis was “did not show any efficacy”. Also, the “efficacy in reducing the percentage of infected cells” value in series [5] was “under 50%”.
For `C[C@@H]1[C@H](O)[C@@H](C)/C=C/C=C/C=C/C=C/C=C/C=C/C=C/[C@H](O[C@@H]2O[C@H](C)[C@@H](O)[C@H](N)[C@@H]2O)C[C@@H]2O[C@](O)(C[C@@H](O)C[C@@H](O)[C@H](O)CC[C@@H](O)C[C@@H](O)CC(=O)O[C@H]1C)C[C@H](O)[C@H]2C(=O)O` [Amphotericin B, amphotericin B, reference compound], the results for the half-inhibitory concentration (IC50) in series [2], in series [3] and in series [4] were 29 ± 5 nM, 14 ± 3 nM and 14 ± 4 nM, respectively. The “MPC (minimal parasiticide concentration)” value in series [2] (amphotericin B) was found to be 55 ± 7 nm; in series [3] (amphotericin B), 30 ± 6 nm; in series [4] (amphotericin B), 17 ± 5 nm.
Regarding `O=[N+]([O-])C(Br)=Cc1ccc(Br)o1` [Furvina, 2-bromo-5-(2-bromo-2-nitrovinyl)-furan], the IC50 is 800 ± 300 nM in series [2], 900 ± 400 nM in series [3], 1200 ± 300 nM in series [4] and 970 nM in series [6]. In addition, the results for the “MPC (minimal parasiticide concentration)” value in series [2] (complete arrest of motion), in series [3] (complete arrest of motion) and in series [4] (complete arrest of motion) were 5.2 ± 0.4 µM, 1.7 ± 0.4 µM and 2.9 ± 0.3 µM, respectively. Besides, in series [1], the CC50 at 72 h was 13600 ± 2200 nM. Moreover, in the series on Leishmania amazonensis, the “average lesion size with respect to the control group” value is reported as 59%. The “effect on chronic lesions (in words)” value in the series on Leishmania amazonensis is “progressively decreased lesion sizes”. Moreover, the “efficacy in reducing the percentage of infected cells” value in series [5] is given as “under 50%”.

For the origin of these results see article PMC4489446 (Memórias do Instituto Oswaldo Cruz, 2015).
